Laboratory results taken from ChEMBL document CHEMBL1137333, “Synthesis, radiosynthesis, and biological evaluation of carbon-11 labeled 2beta-carbomethoxy-3beta-(3'-((Z)-2-haloethenyl)phenyl)nortropanes: candidate radioligands for in vivo imaging of the serotonin transporter with positron emission tomography” (J Med Chem, 2006).

Columns and labels:
[1] = test system: Cynomolgus monkey; test: Uptake in anesthetized cynomolgus monkey thalamus after 65.0 mins; assay type: ADME, organism-based; conditions: in vivo
Outline: (§1)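 Baseline microPET (Concorde P4) scan in anesthetized cynomolgus monkeys after injection of the carbon-11 labeled tracer, with no chase drug. Regional brain time-activity curves were followed over the scan. Tracer radiochemical purity and specific activity were determined by analytical HPLC at the time of injection.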

[2] = test system: Cynomolgus monkey; test: Uptake in anesthetized cynomolgus monkey thalamus after 105.0 mins; assay type: ADME, organism-based; conditions: in vivo, 1.75 h; outline: as §1
[3] = test system: Cynomolgus monkey; test: Uptake in anesthetized cynomolgus monkey caudate after 2.5 mins; assay type: ADME, organism-based, Caudate nucleus; conditions: in vivo
Outline: (§2)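 Baseline microPET (Concorde P4) regional brain time-activity curves in anesthetized cynomolgus monkey following injection of the [11C]-labelled tracer, with radioactivity followed over the scan.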

[4] = test system: Cynomolgus monkey; test: Uptake in anesthetized cynomolgus monkey medulla after 35.0 mins; assay type: ADME, organism-based, Medulla of organ; conditions: in vivo
Outline: (§3)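 Baseline microPET scan (P4 scanner) of anesthetized cynomolgus monkeys after injection of the carbon-11 labelled nortropane tracer. Two baseline studies were run per tracer. Radioactivity was followed over time in regional brain time-activity curves.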

[5] = test system: Cynomolgus monkey; test: Ratio of uptake in occipital to cerebellum of anesthetized cynomolgus monkey after 85 mins; assay type: ADME, organism-based; conditions: in vivo
Outline: (§4)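 Baseline microPET (Concorde P4) in anesthetized cynomolgus monkey after injection of the [11C]-labelled tracer. Regional time-activity curves were taken, and each region's uptake was divided by cerebellum uptake (low-SERT reference) at 65, 85 and 105 min postinjection.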

[6] = test system: Cynomolgus monkey; test: Uptake in anesthetized cynomolgus monkey medulla after 15.5 mins; assay type: ADME, organism-based, Medulla of organ; conditions: in vivo; outline: as §3
[7] = test system: Cynomolgus monkey; test: Ratio of uptake in caudate to cerebellum of anesthetized cynomolgus monkey after 85 mins; assay type: ADME, organism-based; conditions: in vivo; outline: as §4
[8] = test system: Cynomolgus monkey; test: Uptake in anesthetized cynomolgus monkey putamen after 15.5 mins; assay type: ADME, organism-based; conditions: in vivo; outline: as §1
[9] = test system: Cynomolgus monkey; test: Uptake in anesthetized cynomolgus monkey putamen after 115.0 mins; assay type: ADME, organism-based; conditions: in vivo; outline: as §1
[10] = test system: Cynomolgus monkey; test: Uptake in anesthetized cynomolgus monkey medulla after 55.0 mins; assay type: ADME, organism-based, Medulla of organ; conditions: in vivo; outline: as §3
[11] = test system: Cynomolgus monkey; test: Uptake in anesthetized cynomolgus monkey medulla after 115.0 mins; assay type: ADME, organism-based, Medulla of organ; conditions: in vivo; outline: as §3
[12] = test system: Cynomolgus monkey; test: Uptake in anesthetized cynomolgus monkey occipital after 55.0 mins; assay type: ADME, organism-based, Occipital cortex; conditions: in vivo; outline: as §3
[13] = test system: Cynomolgus monkey; test: Ratio of uptake in frontal to cerebellum of anesthetized cynomolgus monkey after 85 mins; assay type: ADME, organism-based; conditions: in vivo; outline: as §4
[14] = test system: Cynomolgus monkey; test: Ratio of uptake in thalamus to cerebellum of anesthetized cynomolgus monkey after 85 mins; assay type: ADME, organism-based; conditions: in vivo; outline: as §4
[15] = test system: Cynomolgus monkey; test: Uptake in anesthetized cynomolgus monkey frontal after 9.5 mins; assay type: ADME, organism-based, Frontal cortex; conditions: in vivo; outline: as §3
[16] = test system: Cynomolgus monkey; test: Uptake in anesthetized cynomolgus monkey cerebellum after 115.0 mins; assay type: ADME, organism-based; conditions: in vivo; outline: as §2
[17] = test system: Cynomolgus monkey; test: Uptake in anesthetized cynomolgus monkey thalamus after 9.5 mins; assay type: ADME, organism-based; conditions: in vivo; outline: as §1
[18] = test system: Cynomolgus monkey; test: Uptake in anesthetized cynomolgus monkey pons after 1.5 mins; assay type: ADME, organism-based, Macaca mulatta; conditions: rhesus monkey, in vivo, 0.025 h; outline: as §3
[19] = test system: Cynomolgus monkey; test: Uptake in anesthetized cynomolgus monkey medulla after 0.5 mins; assay type: ADME, organism-based, Medulla of organ; conditions: in vivo; outline: as §3
[20] = test system: Cynomolgus monkey; test: Uptake in anesthetized cynomolgus monkey caudate after 45.0 mins; assay type: ADME, organism-based, Caudate nucleus; conditions: in vivo, 0.75 h; outline: as §2
[21] = test system: Cynomolgus monkey; test: Uptake in anesthetized cynomolgus monkey midbrain after 55.0 mins; assay type: ADME, organism-based; conditions: in vivo; outline: as §3
[22] = test system: Cynomolgus monkey; test: Ratio of uptake in pons to cerebellum of anesthetized cynomolgus monkey after 65 mins; assay type: ADME, organism-based; conditions: in vivo; outline: as §4
[23] = test system: Cynomolgus monkey; test: Uptake in anesthetized cynomolgus monkey frontal after 105.0 mins; assay type: ADME, organism-based, Frontal cortex; conditions: in vivo, 1.75 h; outline: as §3
[24] = test system: Cynomolgus monkey; test: Uptake in anesthetized cynomolgus monkey occipital after 15.5 mins; assay type: ADME, organism-based, Macaca mulatta, Occipital cortex; conditions: rhesus monkey, in vivo; outline: as §3
[25] = test system: Cynomolgus monkey; test: Uptake in anesthetized cynomolgus monkey frontal after 0.5 mins; assay type: ADME, organism-based, Frontal cortex; conditions: in vivo; outline: as §2
[26] = test system: Cynomolgus monkey; test: Uptake in anesthetized cynomolgus monkey midbrain after 95.0 mins; assay type: ADME, organism-based; conditions: in vivo; outline: as §3
[27] = test system: Cynomolgus monkey; test: Uptake in anesthetized cynomolgus monkey midbrain after 0.5 mins; assay type: ADME, organism-based; conditions: in vivo; outline: as §3
[28] = test system: Cynomolgus monkey; test: Ratio of uptake in pons to cerebellum of anesthetized cynomolgus monkey after 105 mins; assay type: ADME, organism-based; conditions: in vivo, 1.75 h; outline: as §4
[29] = test system: Cynomolgus monkey; test: Uptake in anesthetized cynomolgus monkey frontal after 45.0 mins; assay type: ADME, organism-based, Frontal cortex; conditions: in vivo, 0.75 h; outline: as §3
[30] = test system: Cynomolgus monkey; test: Uptake in anesthetized cynomolgus monkey medulla after 9.5 mins; assay type: ADME, organism-based, Medulla of organ; conditions: in vivo; outline: as §3
[31] = test system: Cynomolgus monkey; test: Uptake in anesthetized cynomolgus monkey occipital after 0.5 mins; assay type: ADME, organism-based, Occipital cortex; conditions: in vivo; outline: as §3
[32] = test system: Cynomolgus monkey; test: Uptake in anesthetized cynomolgus monkey cerebellum after 18.5 mins; assay type: ADME, organism-based, Macaca mulatta; conditions: rhesus monkey, in vivo; outline: as §2
[33] = test system: Cynomolgus monkey; test: Uptake in anesthetized cynomolgus monkey frontal after 35.0 mins; assay type: ADME, organism-based, Frontal cortex; conditions: in vivo; outline: as §3
[34] = test system: Cynomolgus monkey; test: Uptake in anesthetized cynomolgus monkey caudate after 35.0 mins; assay type: ADME, organism-based, Caudate nucleus; conditions: in vivo; outline: as §2

**Q.** Which Drug uptake [1] does the source give for `[11CH3]OC(=O)[C@@H]1C2CCC(C[C@@H]1c1cccc(/C=C/Br)c1)N2` (some centres undefined) here?
**A.** The Drug uptake was 6.39.

**Q.** And the Drug uptake [2]?
**A.** Its Drug uptake is 6.47.

**Q.** And the Drug uptake [3]?
**A.** The Drug uptake was 0.73.

**Q.** What about the Drug uptake [4] of the same molecule?
**A.** Its Drug uptake is 7.19.

**Q.** What about the Ratio [5] of the same molecule?
**A.** Its Ratio is 0.9.

**Q.** And the Drug uptake [6]?
**A.** Its Drug uptake is 6.52.

**Q.** What about the Ratio [7] of the same molecule?
**A.** The Ratio was 1.5.

**Q.** And the Drug uptake [8]?
**A.** The Drug uptake was 6.07.

**Q.** And the Drug uptake [9]?
**A.** The Drug uptake was 7.1.

**Q.** What about the Drug uptake [10] of the same molecule?
**A.** Its Drug uptake is 7.31.

**Q.** And the Drug uptake [11]?
**A.** Its Drug uptake is 6.59.

**Q.** And the Drug uptake [12]?
**A.** Its Drug uptake is 5.3.

**Q.** What about the Ratio [13] of the same molecule?
**A.** Its Ratio is 1.2.

**Q.** What about the Ratio [14] of the same molecule?
**A.** Its Ratio is 1.5.

**Q.** What about the Drug uptake [15] of the same molecule?
**A.** Its Drug uptake is 2.85.

**Q.** What about the Drug uptake [16] of the same molecule?
**A.** Its Drug uptake is 3.76.

**Q.** And the Drug uptake [17]?
**A.** Its Drug uptake is 4.3.

**Q.** What about the Drug uptake [18] of the same molecule?
**A.** The Drug uptake was 0.34.

**Q.** And the Drug uptake [19]?
**A.** Its Drug uptake is 0.02.

**Q.** What about the Drug uptake [20] of the same molecule?
**A.** The Drug uptake was 6.63.

**Q.** And the Drug uptake [21]?
**A.** Its Drug uptake is 7.74.

**Q.** And the Ratio [22]?
**A.** The Ratio was 1.5.

**Q.** And the Drug uptake [23]?
**A.** Its Drug uptake is 3.7.

**Q.** What about the Drug uptake [24] of the same molecule?
**A.** Its Drug uptake is 4.55.

**Q.** And the Drug uptake [25]?
**A.** Its Drug uptake is 0.01.

**Q.** What about the Drug uptake [26] of the same molecule?
**A.** The Drug uptake was 7.89.

**Q.** And the Drug uptake [27]?
**A.** Its Drug uptake is 0.01.

**Q.** What about the Ratio [28] of the same molecule?
**A.** The Ratio was 1.8.

**Q.** And the Drug uptake [29]?
**A.** Its Drug uptake is 3.76.

**Q.** And the Drug uptake [30]?
**A.** Its Drug uptake is 5.99.

**Q.** What about the Drug uptake [31] of the same molecule?
**A.** The Drug uptake was 0.01.

**Q.** What about the Drug uptake [32] of the same molecule?
**A.** Its Drug uptake is 6.13.

**Q.** What about the Drug uptake [33] of the same molecule?
**A.** The Drug uptake was 3.7.

**Q.** And the Drug uptake [34]?
**A.** The Drug uptake was 6.21.
